Experimental data reported in ChEMBL document CHEMBL2163294, “2-(N-Benzyl-N-phenylsulfonamido)alkyl amide derivatives as γ-secretase inhibitors” (Bioorg Med Chem Lett, 2012).

Legend:
[1] = Inhibition of gamma-secretase
Mus musculus [2] = test: Antialzheimer activity in Tg2576 mouse assessed as reduction in plasma amyloid-beta40 level at 200 umol/kg, po measured at 180 mins; assay type: functional; details: 3 h
Outline: (§1)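 Transgenic mice received a single 200 µmol/kg dose. […] Test-compound concentrations in brain and plasma (nM) were measured at the same time point.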

[3] = Drug uptake in Tg2576 mouse brain at 200 umol/kg, po measured at 180 mins; assay type: ADME, organism-based; details: read-out: Drug uptake; outline: as §1
Mus musculus [4] = test: Antialzheimer activity in Tg2576 mouse assessed as reduction in brain amyloid-beta40 level at 200 umol/kg, po measured at 180 mins; assay type: functional; details: 3 h; outline: as §1
Liver = test: Metabolic stability in mouse liver microsomes; assay type: ADME, Microsome
[5] = Plasma concentration in Tg2576 mouse at 200 umol/kg, po measured at 180 mins; assay type: ADME, organism-based; outline: as §1
Liver microsomes = test: Metabolic stability in human liver microsomes; assay type: ADME, Microsome
[6] = Inhibition of gamma-secretase-mediated amyloid beta42 production by GS H4-8 SW1-42 assay
Gamma-secretase = test: Inhibition of human gamma-secretase expressed in IMR32 cell membranes using MBPC-125 Swedish as substrate assessed as inhibition of amyloid beta40 production after 2 hrs by ELISA; details: imr-32

| Compound | IC50 ([6]; read-out: IC50) | other results |
| --- | --- | --- |
| NC(=O)[C@@H](CCC(F)(F)F)N(Cc1ccc(-c2ncon2)cc1F)S(=O)(=O)c1ccc(Cl)cc1 |  | IC50 [1]: 0.3 nM |
| N#Cc1ccc(CN([C@H](CC2CC2)C(N)=O)S(=O)(=O)c2ccc(Cl)cc2)cc1 | 0.94 nM | inhibition in vivo at 200 µmol/kg (Mus musculus [2]): 81%; concentration at 3 h [3]: 2800 nM; inhibition in vivo at 200 µmol/kg (Mus musculus [4]): 75%; Stability (Liver): 0.17 nmol/min/mg; concentration at 3 h [5]: 8600 nM; Stability (Liver microsomes): 0.16 nmol/min/mg |
| COc1ccc(CN([C@H](CC(C)C)C(N)=O)S(=O)(=O)c2ccc(Cl)cc2)cc1 |  | IC50 (Gamma-secretase): 0.19 nM |
| COc1ccc(CN([C@@H](CC(C)C)C(N)=O)S(=O)(=O)c2ccc(Cl)cc2)cc1 | 315 nM |  |
| COc1ccc(CN([C@H](CC(C)C)C(=O)N(C)C)S(=O)(=O)c2ccc(Cl)cc2)cc1 | 1100 nM |  |
| CNC(=O)[C@@H](CC(C)C)N(Cc1ccc(OC)cc1)S(=O)(=O)c1ccc(Cl)cc1 | 380 nM |  |
| COc1ccc(CN([C@H](CC(C)C)C(=O)NO)S(=O)(=O)c2ccc(Cl)cc2)cc1F | 19 nM |  |
| COc1ccc(CN([C@H](CC(C)C)C(=O)N(C)OC)S(=O)(=O)c2ccc(Cl)cc2)cc1 | 160 nM |  |
| COc1ccc(CN([C@H](CC(C)C)C(=O)NN)S(=O)(=O)c2ccc(Cl)cc2)cc1 | 53 nM |  |
| CC(C)C[C@H](C(=O)NN)N(Cc1ccc(C(F)(F)F)cc1)S(=O)(=O)c1ccc(Cl)cc1 | 110 nM |  |
| COc1ccc(CN([C@H](CC(C)C)c2nc(C)no2)S(=O)(=O)c2ccc(Cl)cc2)cc1 | 2200 nM |  |
| COc1ccc(CN([C@H](CC(C)C)c2nc(C)ns2)S(=O)(=O)c2ccc(Cl)cc2)cc1 | 1200 nM |  |
| COc1ccc(CN([C@H](CC(C)C)C(=O)O)S(=O)(=O)c2ccc(Cl)cc2)cc1F | 220 nM |  |
| COc1ccc(CN(C(=O)c2ccc(Cl)cc2)[C@H](CC(C)C)C(N)=O)cc1F |  | IC50 [6]: Not Active |
| COc1ccc(CN(C(=O)Nc2ccccc2)[C@H](CC(C)C)C(N)=O)cc1F | 1100 nM |  |
| COc1ccc(CN([C@H](CC(C)C)C(N)=O)S(=O)(=O)c2ccccc2)cc1F | 1.7 nM |  |
| COc1ccc(CN([C@H](CC(C)C)C(N)=O)S(=O)(=O)c2ccc(Cl)cc2)cc1F | 0.15 nM |  |
| COc1ccc(CN([C@H](CC(C)C)C(N)=O)S(=O)(=O)c2cccc(Cl)c2)cc1F | 7 nM |  |
| COc1ccc(CN([C@H](CC(C)C)C(N)=O)S(=O)(=O)c2ccc(F)cc2)cc1F | 0.26 nM |  |
| CC(C)C[C@H](C(N)=O)N(Cc1ccc(C#N)cc1)S(=O)(=O)c1ccc(F)cc1 | 2.7 nM |  |
| COc1ccc(CN([C@H](CC(C)C)C(N)=O)S(=O)(=O)c2ccc(C)cc2)cc1F | 0.45 nM |  |

| Compound | IC50 ([6]; read-out: IC50) | other results |
| --- | --- | --- |
| Cc1ccc(S(=O)(=O)N(Cc2ccc(C#N)cc2)[C@H](CC(C)C)C(N)=O)cc1 | 2.8 nM |  |
| COc1ccc(CN([C@H](CC(C)C)C(N)=O)S(=O)(=O)c2cccc(C)c2)cc1F | 9.2 nM |  |
| COc1ccc(CN([C@H](CC(C)C)C(N)=O)S(=O)(=O)c2ccc(C(F)(F)F)cc2)cc1F | 0.27 nM |  |
| CCN([C@H](CC(C)C)C(N)=O)S(=O)(=O)c1ccc(Cl)cc1 | 2.3 nM |  |
| CC(C)C[C@H](C(N)=O)N(CC1CCN(Cc2ccccc2)CC1)S(=O)(=O)c1ccc(Cl)cc1 | 17 nM |  |
| CC(C)C[C@H](C(N)=O)N(CCSC(C)(C)C)S(=O)(=O)c1ccc(Cl)cc1 | 4.2 nM |  |
| CC(C)C[C@H](C(N)=O)N(CCCCN1CCOCC1)S(=O)(=O)c1ccc(Cl)cc1 | 9.9 nM |  |
| CC(C)C[C@H](C(N)=O)N(CCCCCCN1CCOCC1)S(=O)(=O)c1ccc(Cl)cc1 | 3.5 nM |  |
| CC(C)C[C@H](C(N)=O)N(CCCCCCn1ccnc1)S(=O)(=O)c1ccc(Cl)cc1 | 4.9 nM |  |
| CC(C)C[C@H](C(N)=O)N(CCCc1ccccc1)S(=O)(=O)c1ccc(Cl)cc1 | 0.41 nM |  |
| CC(C)C[C@H](C(N)=O)N(CC1CCCCC1)S(=O)(=O)c1ccc(Cl)cc1 | 0.79 nM |  |
| CC(C)C[C@H](C(N)=O)N(Cc1ccccc1)S(=O)(=O)c1ccc(Cl)cc1 | 0.35 nM |  |
| COc1ccccc1CN([C@H](CC(C)C)C(N)=O)S(=O)(=O)c1ccc(Cl)cc1 | 23 nM |  |
| COc1cccc(CN([C@H](CC(C)C)C(N)=O)S(=O)(=O)c2ccc(Cl)cc2)c1 | 0.59 nM |  |
| CC(C)C[C@H](C(N)=O)N(Cc1ccc(C(F)(F)F)cc1)S(=O)(=O)c1ccc(Cl)cc1 | 0.39 nM |  |
| CC(C)C[C@H](C(N)=O)N(Cc1ccc(CCl)cc1)S(=O)(=O)c1ccc(Cl)cc1 | 0.35 nM |  |
| CC(C)C[C@H](C(N)=O)N(Cc1ccc(OC(F)(F)F)cc1)S(=O)(=O)c1ccc(Cl)cc1 | 0.69 nM |  |
| CC(C)C[C@H](C(N)=O)N(Cc1ccc(C#N)cc1)S(=O)(=O)c1ccc(Cl)cc1 | 0.67 nM |  |
| CC(C)C[C@H](C(N)=O)N(Cc1ccc(F)cc1)S(=O)(=O)c1ccc(Cl)cc1 | 0.43 nM |  |
| CC(C)C[C@H](C(N)=O)N(Cc1ccc(C(C)C)cc1)S(=O)(=O)c1ccc(Cl)cc1 | 0.58 nM |  |
| CC(C)C[C@H](C(N)=O)N(Cc1ccc(C(C)(C)C)cc1)S(=O)(=O)c1ccc(Cl)cc1 | 0.39 nM |  |

| Compound | IC50 ([6]; read-out: IC50) | other results |
| --- | --- | --- |
| CC(C)C[C@H](C(N)=O)N(Cc1ccc(N(C)C)cc1)S(=O)(=O)c1ccc(Cl)cc1 | 0.27 nM |  |
| CC(C)C[C@H](C(N)=O)N(Cc1ccc(CN(C)C)cc1)S(=O)(=O)c1ccc(Cl)cc1 | 7.7 nM |  |
| CC(C)C[C@H](C(N)=O)N(Cc1ccc(F)c(F)c1)S(=O)(=O)c1ccc(Cl)cc1 | 0.44 nM |  |
| CC(C)C[C@H](C(N)=O)N(Cc1cc(F)cc(F)c1)S(=O)(=O)c1ccc(Cl)cc1 | 0.62 nM |  |
| COc1ccc(CN(CC(N)=O)S(=O)(=O)c2ccc(Cl)cc2)cc1F | 2000 nM |  |
| COc1ccc(CN([C@H](C)C(N)=O)S(=O)(=O)c2ccc(Cl)cc2)cc1F | 5.3 nM |  |
| CC[C@H](C(N)=O)N(Cc1ccc(C#N)cc1)S(=O)(=O)c1ccc(Cl)cc1 | 4.4 nM |  |
| CCC[C@H](C(N)=O)N(Cc1ccc(C#N)cc1)S(=O)(=O)c1ccc(Cl)cc1 | 2.6 nM |  |
| CCC[C@H](C(N)=O)N(Cc1ccc(OC)c(F)c1)S(=O)(=O)c1ccc(Cl)cc1 | 0.52 nM | inhibition in vivo at 200 µmol/kg (Mus musculus [2]): 41%; concentration at 3 h [3]: 380 nM; inhibition in vivo at 200 µmol/kg (Mus musculus [4]): 72%; Stability (Liver): 0.3 nmol/min/mg; concentration at 3 h [5]: 840 nM; Stability (Liver microsomes): 0.3 nmol/min/mg |
| CCCC[C@H](C(N)=O)N(Cc1ccc(C#N)cc1)S(=O)(=O)c1ccc(Cl)cc1 | 1 nM |  |
| COc1ccc(CN([C@@H](C(N)=O)C(C)C)S(=O)(=O)c2ccc(Cl)cc2)cc1F | 1.4 nM |  |
| NC(=O)[C@@H](CC1CC1)N(Cc1ccc(C(F)(F)F)cc1)S(=O)(=O)c1ccc(Cl)cc1 | 0.68 nM | inhibition in vivo at 200 µmol/kg (Mus musculus [2]): 65%; concentration at 3 h [3]: 6300 nM; inhibition in vivo at 200 µmol/kg (Mus musculus [4]): 78%; Stability (Liver): 0.27 nmol/min/mg; concentration at 3 h [5]: 3600 nM; Stability (Liver microsomes): 0.23 nmol/min/mg |
| C=CC[C@H](C(N)=O)N(Cc1ccc(OC)c(F)c1)S(=O)(=O)c1ccc(Cl)cc1 | 0.35 nM |  |
| COc1ccc(CN([C@H](Cc2ccccc2)C(N)=O)S(=O)(=O)c2ccc(Cl)cc2)cc1 | 390 nM |  |
| CSCC[C@H](C(N)=O)N(Cc1ccc(C#N)cc1)S(=O)(=O)c1ccc(Cl)cc1 | 19 nM |  |
| C[S+]([O-])CC[C@H](C(N)=O)N(Cc1ccc(C#N)cc1)S(=O)(=O)c1ccc(Cl)cc1 (stereo not given in full) | 1800 nM |  |
| CS(=O)(=O)CC[C@H](C(N)=O)N(Cc1ccc(C#N)cc1)S(=O)(=O)c1ccc(Cl)cc1 | 4300 nM |  |
| COC[C@H](C(N)=O)N(Cc1ccc(C#N)cc1)S(=O)(=O)c1ccc(Cl)cc1 | 48 nM |  |
| CC(C)(C)C(=O)C[C@H](C(N)=O)N(Cc1ccc(C#N)cc1)S(=O)(=O)c1ccc(Cl)cc1 | 54 nM |  |
| COc1ccc(CN([C@@H]2CCCCNC2=O)S(=O)(=O)c2ccc(Cl)cc2)cc1 |  | inhibition in vivo at 200 µmol/kg (Mus musculus [2]): 47%; concentration at 3 h [3]: 2200 nM; inhibition in vivo at 200 µmol/kg (Mus musculus [4]): 49%; Stability (Liver): 0.22 nmol/min/mg; concentration at 3 h [5]: 280 nM; Stability (Liver microsomes): 0.23 nmol/min/mg |
